# High-throughput results deposited in PubChem BioAssay by several laboratories.
# BaF3 parental – parental Ba/F3 viability inhibition as JAK2V617F counter-screen. CellTiter-Glo ATP luminescence. inhibition, % at 5.6 µM. 220,000 tested, 1.1% active;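 active = inhibition above a per-campaign cutoff, the mean inhibition of all tested compounds plus 3 SD, cut at about 27% in these data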;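 note: 0% = DMSO wells and 100% = JAK Inhibitor I control wells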
# Ba/F3 V617F tox – lowers viability of Ba/F3 cells expressing EpoR and JAK2V617F | ATP luminescence | inhibition, % at 5.6 µM | 220,000 tested, 1.1% active | AID 1446;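 active = inhibition above the campaign mean plus 3 SD over all tested compounds, cut at about 24% in these data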;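 note: cytokine-independent growth of Ba/F3 cells driven by EpoR plus mutant JAK2; 0% = DMSO-treated cells and 100% = JAK inhibitor I control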
# bCat nuc transl – alters nuclear translocation of beta-catenin in HeLa cells; immunofluorescence imaging; nuclear translocation activity, % at 5 µM; 190,000 tested, 0.3% active; AID 1665;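 active = nuclear translocation activity above 50% at 5 µM, with a well cell count of 50 or more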;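 note: per-cell ratio of nuclear to cytoplasmic median beta-catenin stain intensity; plate controls were DMSO negative control for no effect and GSK-3 inhibitor IX positive control for full effect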
#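 Test system: human HeLa cells, native beta-catenin. Compound dosing: 5 µM primary single dose, 0.1% DMSO, 0.02–20 µM confirmation series. Incubation: compound exposure 24 h at 37°C. Detection: beta-catenin immunostaining with DAPI counterstain, 20x imaging, 6 fields/well. Read-out basis: Nuclear/cytoplasmic beta-catenin signal ratio, % activation.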
# IEC-6 tox – kills IEC-6 intestinal cells in KLF5 counter-screen; 290,000 tested, 0.78% active; IEC-6 cytotoxicity, luminescence viability; inhibition, % at 5 µM; AID 1825; in the data active = inhibition above about 22%;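 note: 0% = plate median of test compound wells and 100% = cytotoxic reference compound wells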
# MT stabilize HCS – microtubule stabilization, imaging screen | HeLa tubulin immunostaining HCS, 24 h; share of cells brighter than vehicle mean+2SD | % tubulin-high responders, % at 10 µM | 200,000 tested, 0.83% active;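 active = plate Z-score above 3 for both tubulin-high and condensed-nucleus cell shares, with cell loss under 80%, at 10 µM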;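 note: anti alpha tubulin signal scored within the nucleus-defined area of each cell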
# APP transl inh – APP translation inhibition. 190,000 tested, 0.82% active. inhibition, % at 2 µM. SH-SY5Y APP 5'UTR-luciferase reporter, luminescence. AID 1285;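 active = inhibition above a set limit, derived from the sample mean plus 3 SD, cut at about 45% in these data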
# * hit, by the source's call; · = no result given. This is a sample that favours compounds with a hit; in the whole collection about 2.2% have one here.
SMILES,BaF3 parental,Ba/F3 V617F tox,bCat nuc transl,IEC-6 tox,MT stabilize HCS,APP transl inh
Nc1c(Cl)ncnc1N/N=C/c1ccc2ccccc2n1,4.6,-0.5,-1.4,7.7,2.7,66.2*
O=C(C1=C[C@@H](c2csc3ccccc23)C[C@@H](OCc2ccc(CO)cc2)O1)N1CCN(Cc2ccccc2)CC1,-2.5,-0.7,-4.2,-7.4,4.5,11.4
C/C(=N/NS(=O)(=O)c1ccc(CC(C)C)cc1)c1ccncc1,·,·,·,6.5,·,·
Cc1cc(=O)oc2cc(OCC(=O)OC(C)C(=O)NC3CCCC3)ccc12 (stereo not given),5.3,3.4,-1.2,-4.9,2.9,-19.5
O=C(Nc1ccc(N2CCN(C(=O)c3cccs3)CC2)cc1)c1ccco1,·,·,·,-0.2,·,·
CCC(=O)N1CCN(c2ccc(Cl)cc2NC(=O)c2cccc([N+](=O)[O-])c2)CC1,1.0,-1.1,-1.1,-0.7,8.0,-22.7
O=C(NCCN1CCOCC1)NC1(C(F)(F)F)Oc2ccc(Cl)cc2O1 (stereo not given),28.6*,43.8*,2.4,-6.7,3.6,49.5*
Cc1ccc(C[n+]2cccc(-c3ccccc3)c2)c(C)c1,69.2*,76.8*,3.7,13.2,3.6,-4.4
O=C(Nc1ccc(F)cc1F)NC1CCN(Cc2c(F)cccc2Cl)CC1,0.0,-2.4,1.5,-6.4,·,·
CCOc1cccc2cc(-c3cn4cc(C)ccc4n3)c(=O)oc12,8.6,3.3,1.8,3.1,42.3*,3.4
Cc1cc(C(=O)OCC(=O)N2CC(C)OC(C)C2)ccc1[N+](=O)[O-] (stereo not given),-1.4,-4.1,-4.1,-0.3,3.0,3.0
Cc1cc(C(=O)COc2ccccc2C(N)=O)c(C)n1CC1CCCO1 (stereo not given),62.1*,45.1*,-2.2,15.3,7.7,-22.1
Cc1cccc2[nH]c3c(N4CCC5(CC4)OCCO5)ncnc3c12,11.5,1.7,56.6*,17.9,38.7*,9.1
COc1ccc(S(=O)(=O)NCC(c2cccnc2)N2CCN(Cc3ccccc3)CC2)cc1C (stereo not given),·,·,·,2.5,·,·
Cc1ccc(-c2nc3ccccn3c2Nc2ccccc2)o1,92.2*,-1.5,1.2,-2.8,2.5,0.4
COc1ccc(-c2coc3cc4oc(=O)cc(-c5ccccc5)c4cc23)cc1F,5.4,1.1,148.5*,6.8,17.0*,89.7*
COc1ccc(/C(C)=N/NC(=O)c2cc(-c3cccnc3)nc3ccccc23)cc1,2.7,-3.8,-1.3,8.3,1.6,-23.3
Cc1cc(C)c[n+](C(C)C(=O)c2ccc(-c3ccccc3)cc2)c1 (stereo not given),65.0*,66.4*,3.1,-2.4,2.5,6.4
Cc1ccc(NS(=O)(=O)c2ccc(C(=O)N3CCN(c4ncccn4)CC3)cc2)cc1,27.9*,13.6,-2.8,6.7,0.9,-19.3
Cc1cc(S(=O)(=O)NCCCN2CCOCC2)c(C)cc1Cl,·,·,·,-2.0,·,·
Cc1nc2ncccn2c1-c1csc(Nc2ccc(N(C)C)cc2)n1,81.0*,79.1*,36.2,22.2*,12.7,93.8*
Cc1ccc(C(C)C)c(OCC(=O)NN=C2CCCCCCC2)c1,3.1,-1.5,-1.6,0.4,5.1,85.5*
O=C1CN(C(=O)c2ccc(Cl)c(S(=O)(=O)N3CCc4ccccc43)c2)c2ccccc2N1,-5.4,-0.1,3.2,0.2,·,·
CN1CCN(c2ccc(-c3ccnn3C(=O)Nc3cccc(C(F)(F)F)c3)cc2)CC1,2.9,-0.5,-0.3,1.5,3.7,-39.1
CCn1c(C)cc(/C=C2/NC(=O)N(c3ccccc3)C2=O)c1C,1.9,39.9*,-0.1,-1.8,4.5,-89.1
SMILES,BaF3 parental,Ba/F3 V617F tox,bCat nuc transl,IEC-6 tox,MT stabilize HCS,APP transl inh
O=C(Cn1nnc(-c2ccc(Cl)cc2)n1)NC1CC2CCC1C2 (stereo not given),94.4*,-2.8,-0.3,4.5,4.4,-2.2
N#Cc1cn(-c2ccccc2)nc1C(=O)c1ccccc1,5.5,3.4,62.5*,1.0,2.0,6.9
COc1ccc(/C=C2\Cc3ccccc3C2=O)cc1OC,-3.2,2.1,-2.5,7.0,·,·
CCc1ccc(NC(=O)CSc2nc3ccccc3c(=O)n2CCCC(=O)N2CCCC2)cc1,3.8,0.1,·,0.2,27.4*,-8.4
Cc1cc(C)c2nc3sc(C(=O)N4CCOCC4)c(N)c3cc2c1,-2.1,-5.2,72.0*,3.1,·,·
CC(=O)Oc1ccc(N2C(=O)c3cccc4c([N+](=O)[O-])ccc(c34)C2=O)cc1,·,·,·,6.6,·,·
Cc1ccsc1/C=N/NC(=O)c1ccncc1,1.7,1.4,-1.3,1.1,2.1,-3.2
c1ccc(CCNc2ncnc3ccccc23)cc1,67.6*,64.9*,3.0,21.2,1.9,-88.7
Cc1ccc(C)c(S(=O)(=O)N2CCN(C(=O)Cc3ccsc3)CC2)c1,·,·,·,-5.1,·,·
COC(=O)Cc1ccc(NC(=O)c2ccc(C(C)(C)C)cc2)cc1,-0.9,-3.3,·,5.2,0.8,84.0*
COc1ccccc1N1CCN(Cc2cnc3ccc(Cl)cn23)CC1,·,·,·,0.2,·,·
N=c1ccn(Cc2ccc(Cl)cc2Cl)cc1,70.6*,89.8*,-3.5,3.4,2.4,-0.9
COc1cccc(C(=O)Nc2ccccc2C(=O)NCC2CCCO2)c1 (stereo not given),·,·,·,-1.7,·,·
Cc1ccc(-c2cc(C(=O)NN=C3CCCC3)c3ccccc3n2)cc1,-2.3,0.3,-1.2,-1.1,1.9,-9.8
COc1ccc(C(NC(=O)c2cccnc2)c2cc(Cl)c3cccnc3c2O)cc1OC (stereo not given),4.7,0.6,1.0,7.2,1.3,73.7*
O=C(Cn1ncc2c1-c1ccccc1OC2)N1CCc2ccccc21,3.9,-1.0,0.0,2.0,4.3,-14.6
Cc1c(C(=O)C(=O)N2CCCc3ccccc32)c2ccccc2n1C,-0.4,-3.1,0.8,3.2,29.6*,10.7
Cc1ccc(C(OCC(O)CN2CCCCC2)c2ccccc2)cc1 (stereo not given),·,·,·,0.2,·,·
CCNC(=S)NNC(=O)c1ccccc1OC(F)F,1.1,-6.8,1.7,-5.4,2.2,-2.6
COc1ccccc1N1C(N)=NC(N)=NC12CCCCC2,·,·,·,0.3,·,·
O=C(Nc1ncc2c(n1)-c1ccccc1CC2)c1cccc(Cl)c1,5.6,-1.6,·,15.5,43.9*,·
CC1=CN2C(=N)/C(=C/c3ccc([N+](=O)[O-])o3)C(=O)N=C2S1,7.0,1.6,-2.3,-21.4,6.2,48.0*
COc1ccc(CNCC(O)COc2cccc3c2OC(C)(C)C3)cc1 (stereo not given),28.7*,19.6,0.1,17.0,1.6,5.7
COc1ccc2oc(=O)c(-c3nnc(NCc4ccco4)s3)cc2c1,5.7,-0.1,5.5,-10.9,46.1*,-11.4
Cc1ccc(S(=O)(=O)n2[nH]c(=O)cc2NC(=O)c2cccs2)cc1,35.0*,26.3*,-3.4,-0.3,2.6,6.6
COc1ccc(Cl)cc1Nc1nc2ccc(C)cc2n2cnnc12,·,·,·,3.2,·,·
S=c1[nH]c(-c2ccccc2)cn1/N=C/c1cccc2ccccc12,4.6,5.5,3.6,-2.4,17.9*,-17.3
Cn1c(Cl)c(C(=O)Nc2ccc(Cl)cc2)c2ccccc21,10.3,4.7,5.9,12.9,27.8*,-20.4
COCCN(Cc1cc2cc(C)cc(C)c2nc1Cl)C(=O)Nc1ccccc1,6.8,-0.9,0.3,-4.4,33.5*,-5.2
